Active and inactive are the calls of the source. The rule behind the calls is not given here.
Legend:
Poliovirus 1 = assay: Antiviral activity against Human poliovirus type 1 infected in Human HeLa cell assessed as inhibition of translation at 10 ug/ml by luciferase reporter gene assay; assay type: functional, organism-based
Method in brief: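 In-cell translation control: HeLa cells electroporated with 20 μg PV1-Luc replicon RNA were placed in medium with 10 μg/ml puromycin at 37°C in 5% CO2. Luciferase in lysates was read by luminometer at hourly time points after transfection. Two experiments were averaged.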

Vero = assay: Cytotoxicity against African green monkey Vero cells at 10 uM after 24 hrs by MTS assay; assay type: cell-based; details: chlorocebus sabaeus
SK-N-MC = assay: Cytotoxicity against human SK-N-MC cell at 10 uM after 24 hrs by MTS assay; assay type: cell-based
HeLa [1] = assay: Cytotoxicity against human HeLa cells 10 uM after 24 hrs by MTS assay; assay type: cell-based
Method in brief: (§1)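 HeLa cells at ~80% confluence, uninfected, exposed to 1–100 μM PPMO or water (mock) in serum-free DMEM-F-12 (1:1) for 24 h. MTS reagent was added for 4 h and absorbance read at 492 nm. Viability was expressed as percent of water-treated cells (set to 100%), averaged over 12 wells.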

HeLa [2] = assay: Cytotoxicity against human HeLa cells at 10 uM by MTS assay; assay type: cell-based; method in brief: as §1

Compound	Activity (Poliovirus 1)	Activity (Vero)	Activity (SK-N-MC)	Activity (HeLa [1])	Activity (HeLa [2])
Cc1cn([C@H]2CN(P(=O)(OC[C@@H]3CN(P(=O)(OC[C@@H]4CN(P(=O)(OC[C@@H]5CN(P(=O)(OC[C@@H]6CNC[C@H](n7cnc8c(N)ncnc87)O6)N(C)C)C[C@H](n6cnc7c(N)ncnc76)O5)N(C)C)C[C@H](n5cc(C)c(=O)[nH]c5=O)O4)N(C)C)C[C@H](n4cc(C)c(=O)[nH]c4=O)O3)N(C)C)C[C@@H](COP(=O)(N(C)C)N3C[C@@H](COP(=O)(N(C)C)N4C[C@@H](COP(=O)(N(C)C)N5C[C@@H](COP(=O)(N(C)C)N6C[C@@H](COP(=O)(N(C)C)N7C[C@@H](COP(=O)(N(C)C)N8C[C@@H](COP(=O)(N(C)C)N9C[C@@H](COP(=O)(N(C)C)N%10C[C@@H](COP(=O)(N(C)C)N%11C[C@@H](COP(=O)(N(C)C)N%12C[C@@H](COP(=O)(N(C)C)N%13C[C@@H](COP(=O)(N(C)C)N%14C[C@@H](COP(=O)(N(C)C)N%15C[C@@H](COP(=O)(N(C)C)N%16C[C@@H](COP(=O)(N(C)C)N%17C[C@@H](COP(=O)(N(C)C)N%18C[C@@H](COP(=O)(N(C)C)N%19C[C@@H](COP(=O)(N(C)C)N%20C[C@@H](COP(=O)(N(C)C)N%21C[C@@H](COP(=O)(N(C)C)N%22CCN(C(=O)CCNC(=O)CCCCCNC(=O)[C@H](CCCNC(=N)N)NC(=O)CCCCCNC(=O)[C@H](CCCNC(=N)N)NC(=O)[C@H](CCCNC(=N)N)NC(=O)CCCCCNC(=O)[C@H](CCCNC(=N)N)NC(=O)[C@H](CCCNC(=N)N)NC(=O)CCCCCNC(=O)[C@H](CCCNC(=N)N)NC(=O)[C@H](CCCNC(=N)N)NC(=O)CCCCCNC(=O)[C@@H](N)CCCNC(=N)N)CC%22)O[C@@H](n%22cnc%23c(=O)[nH]c(N)nc%23%22)C%21)O[C@@H](n%21cnc%22c(=O)[nH]c(N)nc%22%21)C%20)O[C@@H](n%20cc(C)c(=O)[nH]c%20=O)C%19)O[C@@H](n%19cnc%20c(N)ncnc%20%19)C%18)O[C@@H](n%18ccc(N)nc%18=O)C%17)O[C@@H](n%17cnc%18c(N)ncnc%18%17)C%16)O[C@@H](n%16cnc%17c(N)ncnc%17%16)C%15)O[C@@H](n%15ccc(N)nc%15=O)C%14)O[C@@H](n%14ccc(N)nc%14=O)C%13)O[C@@H](n%13ccc(N)nc%13=O)C%12)O[C@@H](n%12ccc(N)nc%12=O)C%11)O[C@@H](n%11cc(C)c(=O)[nH]c%11=O)C%10)O[C@@H](n%10cnc%11c(=O)[nH]c(N)nc%11%10)C9)O[C@@H](n9cc(C)c(=O)[nH]c9=O)C8)O[C@@H](n8cnc9c(=O)[nH]c(N)nc98)C7)O[C@@H](n7ccc(N)nc7=O)C6)O[C@@H](n6cc(C)c(=O)[nH]c6=O)C5)O[C@@H](n5cnc6c(=O)[nH]c(N)nc65)C4)O[C@@H](n4cc(C)c(=O)[nH]c4=O)C3)O2)c(=O)[nH]c1=O (stereo partly specified)	inactive	Non-toxic	Non-toxic	Toxic	Non-toxic
Cc1cn([C@H]2CNC[C@@H](COP(=O)(N(C)C)N3C[C@@H](COP(=O)(N(C)C)N4C[C@@H](COP(=O)(N(C)C)N5C[C@@H](COP(=O)(N(C)C)N6C[C@@H](COP(=O)(N(C)C)N7C[C@@H](COP(=O)(N(C)C)N8C[C@@H](COP(=O)(N(C)C)N9C[C@@H](COP(=O)(N(C)C)N%10C[C@@H](COP(=O)(N(C)C)N%11C[C@@H](COP(=O)(N(C)C)N%12C[C@@H](COP(=O)(N(C)C)N%13C[C@@H](COP(=O)(N(C)C)N%14C[C@@H](COP(=O)(N(C)C)N%15C[C@@H](COP(=O)(N(C)C)N%16C[C@@H](COP(=O)(N(C)C)N%17C[C@@H](COP(=O)(N(C)C)N%18C[C@@H](COP(=O)(N(C)C)N%19C[C@@H](COP(=O)(N(C)C)N%20C[C@@H](COP(=O)(N(C)C)N%21C[C@@H](COP(=O)(N(C)C)N%22C[C@@H](COP(=O)(N(C)C)N%23CCN(C(=O)CCNC(=O)CCCCCNC(=O)[C@H](CCCNC(=N)N)NC(=O)CCCCCNC(=O)[C@H](CCCNC(=N)N)NC(=O)[C@H](CCCNC(=N)N)NC(=O)CCCCCNC(=O)[C@H](CCCNC(=N)N)NC(=O)[C@H](CCCNC(=N)N)NC(=O)CCCCCNC(=O)[C@H](CCCNC(=N)N)NC(=O)[C@H](CCCNC(=N)N)NC(=O)CCCCCNC(=O)[C@@H](N)CCCNC(=N)N)CC%23)O[C@@H](n%23cc(C)c(=O)[nH]c%23=O)C%22)O[C@@H](n%22cnc%23c(N)ncnc%23%22)C%21)O[C@@H](n%21ccc(N)nc%21=O)C%20)O[C@@H](n%20cnc%21c(=O)[nH]c(N)nc%21%20)C%19)O[C@@H](n%19cnc%20c(=O)[nH]c(N)nc%20%19)C%18)O[C@@H](n%18cc(C)c(=O)[nH]c%18=O)C%17)O[C@@H](n%17cnc%18c(=O)[nH]c(N)nc%18%17)C%16)O[C@@H](n%16cc(C)c(=O)[nH]c%16=O)C%15)O[C@@H](n%15cc(C)c(=O)[nH]c%15=O)C%14)O[C@@H](n%14cc(C)c(=O)[nH]c%14=O)C%13)O[C@@H](n%13cnc%14c(=O)[nH]c(N)nc%14%13)C%12)O[C@@H](n%12ccc(N)nc%12=O)C%11)O[C@@H](n%11cc(C)c(=O)[nH]c%11=O)C%10)O[C@@H](n%10ccc(N)nc%10=O)C9)O[C@@H](n9cc(C)c(=O)[nH]c9=O)C8)O[C@@H](n8cc(C)c(=O)[nH]c8=O)C7)O[C@@H](n7cnc8c(=O)[nH]c(N)nc87)C6)O[C@@H](n6cnc7c(N)ncnc76)C5)O[C@@H](n5cnc6c(N)ncnc65)C4)O[C@@H](n4ccc(N)nc4=O)C3)O2)c(=O)[nH]c1=O (stereo partly specified)	inactive	Non-toxic	Non-toxic	Toxic	Non-toxic
Cc1cn([C@H]2CN(P(=O)(OC[C@@H]3CN(P(=O)(OC[C@@H]4CN(P(=O)(OC[C@@H]5CN(P(=O)(OC[C@@H]6CN(P(=O)(OC[C@@H]7CN(P(=O)(OC[C@@H]8CN(P(=O)(OC[C@@H]9CN(P(=O)(OC[C@@H]%10CN(P(=O)(OC[C@@H]%11CN(P(=O)(OC[C@@H]%12CN(P(=O)(OC[C@@H]%13CN(P(=O)(OC[C@@H]%14CN(P(=O)(OC[C@@H]%15CN(P(=O)(OC[C@@H]%16CN(P(=O)(OC[C@@H]%17CN(P(=O)(OC[C@@H]%18CN(P(=O)(OC[C@@H]%19CN(P(=O)(OC[C@@H]%20CN(P(=O)(OC[C@@H]%21CN(P(=O)(OC[C@@H]%22CNC[C@H](n%23cnc%24c(N)ncnc%24%23)O%22)N(C)C)C[C@H](n%22cc(C)c(=O)[nH]c%22=O)O%21)N(C)C)C[C@H](n%21ccc(N)nc%21=O)O%20)N(C)C)C[C@H](n%20cnc%21c(N)ncnc%21%20)O%19)N(C)C)C[C@H](n%19cc(C)c(=O)[nH]c%19=O)O%18)N(C)C)C[C@H](n%18cc(C)c(=O)[nH]c%18=O)O%17)N(C)C)C[C@H](n%17cnc%18c(=O)[nH]c(N)nc%18%17)O%16)N(C)C)C[C@H](n%16cnc%17c(=O)[nH]c(N)nc%17%16)O%15)N(C)C)C[C@H](n%15cnc%16c(=O)[nH]c(N)nc%16%15)O%14)N(C)C)C[C@H](n%14cnc%15c(N)ncnc%15%14)O%13)N(C)C)C[C@H](n%13cc(C)c(=O)[nH]c%13=O)O%12)N(C)C)C[C@H](n%12cnc%13c(=O)[nH]c(N)nc%13%12)O%11)N(C)C)C[C@H](n%11cnc%12c(=O)[nH]c(N)nc%12%11)O%10)N(C)C)C[C@H](n%10cnc%11c(N)ncnc%11%10)O9)N(C)C)C[C@H](n9cnc%10c(=O)[nH]c(N)nc%109)O8)N(C)C)C[C@H](n8cc(C)c(=O)[nH]c8=O)O7)N(C)C)C[C@H](n7ccc(N)nc7=O)O6)N(C)C)C[C@H](n6cnc7c(N)ncnc76)O5)N(C)C)C[C@H](n5cnc6c(=O)[nH]c(N)nc65)O4)N(C)C)C[C@H](n4ccc(N)nc4=O)O3)N(C)C)C[C@@H](COP(=O)(N(C)C)N3CCN(C(=O)CCNC(=O)CCCCCNC(=O)[C@H](CCCNC(=N)N)NC(=O)CCCCCNC(=O)[C@H](CCCNC(=N)N)NC(=O)[C@H](CCCNC(=N)N)NC(=O)CCCCCNC(=O)[C@H](CCCNC(=N)N)NC(=O)[C@H](CCCNC(=N)N)NC(=O)CCCCCNC(=O)[C@H](CCCNC(=N)N)NC(=O)[C@H](CCCNC(=N)N)NC(=O)CCCCCNC(=O)[C@@H](N)CCCNC(=N)N)CC3)O2)c(=O)[nH]c1=O (stereo partly specified)	inactive	Non-toxic	Non-toxic	Toxic	Non-toxic
COc1ccc(C[C@H](N)C(=O)N[C@H]2[C@@H](O)[C@H](n3cnc4c(N(C)C)ncnc43)O[C@@H]2CO)cc1	Active				

— ChEMBL document CHEMBL1629545, “A morpholino oligomer targeting highly conserved internal ribosome entry site sequence is able to inhibit multiple species of picornavirus” (Antimicrob Agents Chemother, 2008)
